Among the data in ChEMBL document CHEMBL3046318, “Synthesis of a combinatorial library of amides and its evaluation against the fall armyworm, Spodoptera frugiperda” (2011) are mortality and LD50 values, retold here.

Common to all, as to format: functional
In assay [1] the test system is Spodoptera frugiperda. Put plainly: Insecticidal activity against pupal phase Spodoptera frugiperda (fall armyworm) assessed as mortality at 100 mg/kg compound administration with artificial diet (reference value: 13.3%). The essentials:
(§1)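 Ingestion assay on first instar larvae (1 day old), 30 per treatment and per control. Compound was dissolved in acetone, mixed with the diet's ascorbic acid (1.8 g), dried under vacuum at 40 °C, then incorporated into a bean/wheat germ artificial diet at 1-100 mg kg-1. Mortality recorded for the larval phase, the pupal phase and the total cycle.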

Assay [2] concerns Spodoptera frugiperda. In words: Insecticidal activity against pupal phase Spodoptera frugiperda (fall armyworm) assessed as mortality at 1 mg/kg compound administration with artificial diet (reference value: 13.3%). An outline of the steps:
as §1

In assay [3] the test system is Spodoptera frugiperda. In words: Insecticidal activity against Spodoptera frugiperda (fall armyworm) during total cycle assessed as mortality at 1 mg/kg compound administration with artificial diet (reference value: 13.3%). An outline of the steps:
as §1

For assay [4], the system named is Spodoptera frugiperda. In words: Insecticidal activity against larval phase Spodoptera frugiperda (fall armyworm) assessed as mortality at 100 mg/kg compound administration with artificial diet (reference value: 6.66%). An outline of the steps: as §1
In assay [5] the test system is Spodoptera frugiperda. In words: Insecticidal activity against pupal phase Spodoptera frugiperda (fall armyworm) assessed as mortality at 50 mg/kg compound administration with artificial diet (reference value: 13.3%). The essentials:
as §1

For assay [6], the system named is Spodoptera frugiperda. In words: Insecticidal activity against 5 day old second instar larvae of Spodoptera frugiperda (fall armyworm) measured after 48 hr topical administration. The essentials: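 Topical application to second instar larvae, 1 μL per insect in acetone (control: acetone alone). About 300 mg of artificial diet supplied 1 h after application. Mortality counted at 48 h. Five replicates. Single-sample screens of mixtures were run at 2000 mg L-1, with means compared by Tukey test (P ≤ 0.05). LD50 from log dose probit lines, with Abbott correction for control mortality.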

Assay [7] concerns Spodoptera frugiperda. In words: Insecticidal activity against Spodoptera frugiperda (fall armyworm) during total cycle assessed as mortality at 50 mg/kg compound administration with artificial diet (reference value: 13.3%). The essentials:
as §1

The test system of assay [8] is Spodoptera frugiperda. In words: Insecticidal activity against larval phase Spodoptera frugiperda (fall armyworm) assessed as mortality at 1 mg/kg compound administration with artificial diet (reference value: 6.66%). An outline of the steps: as §1
The test system of assay [9] is Spodoptera frugiperda. Put plainly: Insecticidal activity against larval phase Spodoptera frugiperda (fall armyworm) assessed as mortality at 50 mg/kg compound administration with artificial diet (reference value: 6.66%). An outline of the steps: as §1
In assay [10] the test system is Spodoptera frugiperda. Put plainly: Insecticidal activity against larval phase Spodoptera frugiperda (fall armyworm) assessed as mortality at 10 mg/kg compound administration with artificial diet (reference value: 6.66%). The essentials: as §1
The subject of assay [11] is Spodoptera frugiperda. In words: Insecticidal activity against pupal phase Spodoptera frugiperda (fall armyworm) assessed as mortality at 10 mg/kg compound administration with artificial diet (reference value: 13.3%). The essentials: as §1
Assay [12] concerns Spodoptera frugiperda. In words: Insecticidal activity against Spodoptera frugiperda (fall armyworm) during total cycle assessed as mortality at 10 mg/kg compound administration with artificial diet (reference value: 13.3%). The essentials: as §1
For assay [13], the system named is Spodoptera frugiperda. In words: Insecticidal activity against Spodoptera frugiperda (fall armyworm) during total cycle assessed as mortality at 100 mg/kg compound administration with artificial diet (reference value: 13.3%). The essentials:
as §1

A word on the mortality: it is the share of the test organisms that died. On to `O=C(/C=C/c1ccc(OC(F)(F)F)cc1)N1CCCCC1`, for which the mortality at 100 mg/kg in assay [1] turned out to be 75%; in assay [4], 55%; in assay [13] it was 86.6%. For the same molecule, the mortality at 1 mg/kg in assay [2] is 61.4%; in [3], 83.3%; in assay [8], 65.8%. The mortality at 50 mg/kg amounted to 69.4% in assay [5], 93.3% in assay [7] and 73.3% in [9]. For the same molecule, in assay [6], the LD50 came to 0.793 µg/mg. Moreover, the mortality at 10 mg/kg in [10] is 63.3%; in assay [11], 48.6%; in [12], 86.6%.
Molecule `O=C(c1ccc(OC(F)(F)F)cc1)N1CCCCC1` returned an LD50 in [6] of 8.15 µg/mg.
